Rows were chosen to be rich in hits. Some 2.3% of all compounds tested hit in one or more screens of this group.
TRPC4 agonist: activators of mouse TRPC4 channel, primary screen, Fluo4 calcium, HEK293 TRPC4beta/mu-opioid cells; B-score at 10 µM; hit rate 0.49% among 310,000; Short transient receptor potential channel 4 (Mus musculus), Q9QUQ5; Fluo4 calcium fluorescence; hits give high values;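 active means B-score above 5 SD of library B-scores, and initial fluorescence ratio not above library mean plus 5 SD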;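 further: positive B-score marks a calcium rise read as TRPC4 activation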
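Incubation: 45 min room-temperature Fluo4 loading, 110 s read / System: HEK293 cells stably co-expressing mouse TRPC4beta and mu-opioid receptor / Signal: Fluo4 fluorescence, kinetic / Control set: buffer (low) and maximal DAMGO (high) / Measure: integrated baseline-normalised fluorescence ratio, converted to per-well B score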
TRPC4 potent: positive allosteric modulators of TRPC4, primary screen, cell-based, mouse TRPC4beta, HEK293 mu-opioid, Fluo-4 calcium; B-score at 10 µM; AID 2227, 2009; hit rate 0.42% among 310,000; Short transient receptor potential channel 4 (Mus musculus), Q9QUQ5; DAMGO EC20, Fluo-4 Ca2+ flux; hits give high values;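 active means B-score of calcium response area above 5 SD of library B-scores, with initial fluorescence ratio within 5 SD of library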
TRPC6 inhibitor: mouse TRPC6 channel inhibitors, primary screen, cell-based, HEK293, membrane potential dye | ACh-evoked depolarization; hits give low values | B-score at 10 µM | AID 2553, 2010 | Short transient receptor potential channel 6 (Mus musculus), Q61143 | hit rate 1.1% among 310,000;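 active means B-score under library mean minus 3 SD, initial fluorescence not abnormally high, positive integrated signal ratio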;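 further: B-score derived from integrated fluorescence ratio over the kinetic read; more negative B-score means stronger inhibition of depolarization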
TRPC4 block: inhibitors of mouse TRPC4 channel, primary screen, Fluo4 calcium, HEK293 TRPC4beta/mu-opioid cells; Short transient receptor potential channel 4 (Mus musculus), Q9QUQ5; DAMGO-evoked Fluo4 calcium flux; hits give low values; B-score at 10 µM; hit rate 0.39% among 300,000; AID 2247, 2010;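 active means B-score over 3 SD under the library average, no early fluorescence shift, positive overall ratio signal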
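Assay system: Stable TRPC4beta/mu-opioid receptor HEK293 cells | Reagent: DAMGO in two steps, submaximal then maximal | Compound dosing: Single concentration per test compound | Signal: Fluo4 Ca2+ flux fluorescence | Evaluation: Per-well B score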
TRPC6 act: mouse TRPC6 channel activators, primary screen, cell-based, HEK293, membrane potential dye; Short transient receptor potential channel 6 (Mus musculus), Q61143; B-score at 10 µM; HEK293-TRPC6 membrane potential dye fluorescence; hits give high values; hit rate 0.13% among 310,000;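 active means B-score of the integrated fluorescence ratio above library mean plus 3 SD, and starting fluorescence ratio within library mean plus 5 SD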;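 further: higher score means more depolarization so channel activation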
TRPC4 spec 2: second check of whether TRPC6 inhibitors also affect mouse TRPC4; shares compounds with TRPC6 inhibitor; HEK293 TRPC4/MOR, membrane potential dye fluorescence; channel activated by saturating DAMGO dose; inhibition, % at 10 µM; hit rate 42% among 920;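 active means compounds whose fluorescence signal differed from control wells by over 3 SD, either direction, in both duplicate plates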
TRPC4 spec: mouse TRPC4 modulation by TRPC6 hits, confirmation, selectivity assay for TRPC6 inhibitor project, cell-based, HEK293 TRPC4/mu-opioid, membrane potential dye; hit rate 61% among 920; shares compounds with TRPC6 inhibitor; membrane potential fluorescence; activity change, negative = inhibition, % at 10 µM;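 active means rise or fall in signal beyond 3 SD of buffer-only wells in both replicate plates, either sign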;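 further: integrated kinetic ratio of fluorescence range over baseline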
HEK293 MPD ctr 2-1: nonspecific membrane potential effects, parental HEK293, confirmation, counter-screen for TRPC6 inhibitor project, cell-based, second counter screen; parental HEK293 membrane potential dye fluorescence; maximal acetylcholine challenge after compound addition; signal change vs control, % at 10 µM; hit rate 31% among 920; AID 2779, 2010; shares compounds with TRPC6 inhibitor;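 active means membrane potential signal moving either way by over 3 SD of the maximum-effect control, in both duplicate plates, meaning non-specific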
HEK293 MPD ctr-1: membrane potential modulation in parental HEK293, confirmation, counter-screen for TRPC6 inhibitor project, cell-based; shares compounds with TRPC6 inhibitor; parental HEK293 membrane potential dye fluorescence; membrane potential signal change, % at 10 µM; hit rate 60% among 920;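 active means membrane potential signal shifting up or down by more than 3 SD of buffer-only wells, on both duplicate plates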
HEK293 MPD ctr-2: parental HEK293 membrane potential modulation, confirmation, counter-screen for TRPC6 modulator project, cell-based; shares compounds with TRPC6 inhibitor; membrane potential dye fluorescence; membrane potential signal change, % at 10 µM; hit rate 51% among 2,400;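 active means membrane potential signal moves up or down beyond 5 SD from buffer-only wells, on both duplicate plates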
HEK293 MPD ctr 2-2: second check of TRPC6 modulator effects in parental HEK293 cells; shares compounds with TRPC6 inhibitor; membrane potential dye fluorescence; after compound, maximal acetylcholine stimulation; inhibition, % at 10 µM; hit rate 14% among 2,400;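 active means membrane potential signal drops by more than 5 SD from the mean control signal, in both duplicate plates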
TRPC4 ctr mod: TRPC4 modulation by TRPC6 hit compounds, confirmation, selectivity assay for TRPC6 modulator project, cell-based, HEK293 TRPC4/mu-opioid, membrane potential dye, mouse; hit rate 69% among 2,400; percent change from control (negative = decrease, positive = increase), % at 10 µM; shares compounds with TRPC6 inhibitor; membrane potential fluorescence;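 active means membrane potential signal moved up or down beyond 5 SD of buffer control wells, in both duplicate plates, actives on both sides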
TRPC4 ctr inh 2: mouse TRPC4 off-target activity of TRPC6 modulators, second screen; inhibition, % at 10 µM; shares compounds with TRPC6 inhibitor; AID 488928; hit rate 55% among 2,400; HEK293 TRPC4/mu-opioid, membrane potential dye fluorescence; stimulated with maximal-effect DAMGO;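 active means drop in membrane potential signal beyond 5 SD of the control wells in both duplicate plates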;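 further: TRPC4 counter screen for TRPC6 hits run under conditions tuned for TRPC6 not TRPC4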
TRPC6 block conf: mouse TRPC6 channel inhibitors, confirmation, HEK293 cells, membrane potential dye, duplicate. shares compounds with TRPC6 inhibitor. ACh-evoked depolarization. inhibition, % at 10 µM. hit rate 43% among 3,300. AID 488960, 2010;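 active means fluorescence ratio falls more than 5 SD below the full-stimulation control mean, in both duplicate runs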;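 further: integrated fluorescence ratio of peak minus minimum over baseline after agonist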
TRPC6 act confirm: mouse TRPC6 channel activators, confirmation, HEK293 cells, membrane potential dye, duplicate. shares compounds with TRPC6 inhibitor. HEK293-TRPC6 membrane potential dye fluorescence, FDSS. activation, % at 10 µM. hit rate 11% among 2,800;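 active means ratio signal rise beyond 5 SD above unstimulated control wells' mean, seen in both duplicate runs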
Large screens that a line does not name were inactive (follow-up assays come after a bar, where shown).

Cc1ccc(C(=O)NCCC(=O)Nc2ccccc2C)cc1	none
C=CC[N+]1(CC#CCOC(c2ccccc2)c2ccccc2)CCOCC1	TRPC6 inhibitor -5.5 | HEK293 MPD ctr-2 inactive | HEK293 MPD ctr 2-2 inactive | TRPC4 ctr mod -16% | TRPC4 ctr inh 2 inactive | TRPC6 block conf 37% | TRPC6 act confirm inactive
c1ccc(-c2nc(NCc3cccs3)c3ccccc3n2)cc1	none
O=C(CN1CCOCC1)Nc1ccc(NC(=O)c2ccccc2F)cc1	none
CC(=O)N1CCc2cc(S(=O)(=O)NCC(=O)NCc3ccc(F)cc3)ccc21	none
CN(C)CCCN(C(=O)c1ccco1)c1nc2ccc(Cl)cc2s1	TRPC6 inhibitor -6.3 | HEK293 MPD ctr-2 -180% | HEK293 MPD ctr 2-2 inactive | TRPC4 ctr mod -35% | TRPC4 ctr inh 2 76% | TRPC6 block conf 50% | TRPC6 act confirm inactive
c1ccc(Oc2cccc(OCCCCN3CCCC3)c2)cc1	TRPC6 inhibitor -8.6 | TRPC4 spec 2 inactive | TRPC4 spec 5.8% | HEK293 MPD ctr 2-1 262% | HEK293 MPD ctr-1 5.1% | TRPC6 block conf inactive
CC(=O)N(c1ccc(Cl)cc1)c1cn(C(C)=O)c2ccccc12	none
Cc1cc(C)nc(/N=C(\N)N(Cc2ccccc2)Cc2ccccc2)n1	TRPC6 inhibitor -7.51, TRPC4 block -7 | TRPC4 spec 2 39.5% | TRPC4 spec 36.6% | HEK293 MPD ctr 2-1 inactive | HEK293 MPD ctr-1 3.8% | TRPC6 block conf inactive | TRPC6 act confirm inactive
Cc1[nH]c2ccccc2c1/C=N/Nc1ccc([N+](=O)[O-])cc1	TRPC6 act 11 | HEK293 MPD ctr-2 144% | HEK293 MPD ctr 2-2 inactive | TRPC4 ctr mod 36% | TRPC4 ctr inh 2 inactive | TRPC6 block conf inactive | TRPC6 act confirm 56%
COc1ccccc1OCC(=O)NCCS(=O)(=O)N1CCN(c2ccc(F)cc2)CC1	TRPC6 inhibitor -5.4 | HEK293 MPD ctr-2 inactive | HEK293 MPD ctr 2-2 inactive | TRPC4 ctr mod inactive | TRPC4 ctr inh 2 inactive | TRPC6 block conf inactive | TRPC6 act confirm inactive
CCn1cnc2cc(NCc3ccc(Br)cc3)ccc21	TRPC6 inhibitor -5 | HEK293 MPD ctr-2 inactive | HEK293 MPD ctr 2-2 inactive | TRPC4 ctr mod inactive | TRPC4 ctr inh 2 40% | TRPC6 block conf 40% | TRPC6 act confirm inactive
O=[N+]([O-])c1ccccc1S(=O)(=O)N1CCCC(C(F)(F)F)C1 (stereo unspecified)	TRPC6 inhibitor -5.1 | HEK293 MPD ctr-2 inactive | HEK293 MPD ctr 2-2 inactive | TRPC4 ctr mod inactive | TRPC4 ctr inh 2 inactive | TRPC6 block conf inactive | TRPC6 act confirm inactive
Cc1cccc(-c2cc3nc(C)c(C)c(NCCCn4ccnc4)n3n2)c1	TRPC6 inhibitor -7.37 | TRPC4 spec 2 58.0% | TRPC4 spec -18.2% | HEK293 MPD ctr 2-1 inactive | HEK293 MPD ctr-1 inactive | TRPC6 block conf 76.1% | TRPC6 act confirm inactive
CCc1ccc(CNc2ccc3c(c2)ncn3C)cc1	TRPC6 inhibitor -6.3 | HEK293 MPD ctr-2 inactive | HEK293 MPD ctr 2-2 inactive | TRPC4 ctr mod -14% | TRPC4 ctr inh 2 61% | TRPC6 block conf 37% | TRPC6 act confirm inactive
COc1ccc(S(=O)(=O)Nc2nnc(Cc3ccc(OC)c(OC)c3)s2)cc1	none
Cc1ccnc(NC(=O)c2ccc3c(c2)S(=O)(=O)c2ccccc2C3=O)c1	none
Cc1ncc(C[n+]2csc(CCOC(=O)CC34CC5CC(CC(C5)C3)C4)c2C)c(N)n1	none
CSc1nc(SCC(=O)NCc2ccco2)c2c3c(sc2n1)CN(C)CC3	none
COC(=O)CSc1nc(-c2ccccc2)c2c(c1C#N)CCCC2	none
Cc1ccc(NNc2c(C)nc3ccccc3nc2=O)cc1	none

From PubChem
